According to ChEMBL document CHEMBL1799999, “N-benzoylated phenoxazines and phenothiazines: synthesis, antiproliferative activity, and inhibition of tubulin polymerization” (J Med Chem, 2011):

Key:
K562 = experiment: Antiproliferative activity against human K562 cells after 48 hrs by hemocytometric analysis; assay type: functional, cell-based; details: K562, 48 h
In short: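 K562 cells in RPMI 1640 with 10% FBS at 37 °C/5% CO2, plated at 2 × 10^5 cells/mL. Compounds in DMSO/methanol 1:1, final vehicle 0.5%. Cells counted in a Neubauer hemocytometer after 48 h and expressed as % of untreated control. Triplicate wells, three experiments; IC50 by nonlinear regression.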

Tubulin = Tubulin (Sus scrofa, UniProt P02554+P02550); experiment: Inhibition of pig tubulin polymerization determined after 45 mins at 37 degC by turbidimetric analysis; assay type: protein assay
In short: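 Microtubule protein (80–90% tubulin with MAPs) from porcine brain, isolated by two cold/warm cycles. Buffer: 20 mM PIPES pH 6.8, 80 mM NaCl, 0.5 mM MgCl2, 1 mM EGTA, 1 mM DTT. Protein at 1.2 mg/mL (about 10 μM tubulin) with 0.6 mM GTP, 1% DMSO, 37 °C.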

DLD-1 = experiment: Antiproliferative activity against human DLD1 cells after 48 hrs by alamar blue assay; assay type: functional, cell-based; details: DLD-1, 48 h
In short: (§1)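 Cells seeded in growth medium and grown 24 h at 37 °C/5% CO2. 10 mM DMSO stocks diluted in half-log steps into medium, final DMSO 0.316%. After 45 h of compound exposure, AlamarBlue (resazurin) added for a further 3 h, giving 48 h total. Fluorescence read at 590 nm against untreated and cell-free blanks. At least two replicates; IC50 by nonlinear regression.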

BT-549 = experiment: Antiproliferative activity against human BT549 cells after 48 hrs by alamar blue assay; assay type: functional, cell-based; details: BT-549, 48 h; in short: as §1
cells = details: Homo sapiens, 451Lu, 48 h
SK-OV-3 = experiment: Antiproliferative activity against human SKOV3 cells after 48 hrs by alamar blue assay; assay type: functional, cell-based; details: SK-OV-3, 48 h; in short: as §1
COLO 205 = experiment: Antiproliferative activity against human COLO205 cells after 48 hrs by alamar blue assay; assay type: functional, cell-based; details: COLO 205, 48 h; in short: as §1
NCI-H460 = experiment: Antiproliferative activity against human NCI-H460 cells after 48 hrs by alamar blue assay; assay type: functional, cell-based; details: NCI-H460, 48 h; in short: as §1
SW480 = experiment: Antiproliferative activity against human SW480 cells after 48 hrs by alamar blue assay; assay type: functional, cell-based; details: SW480, 48 h; in short: as §1

IC50 (K562) [nM] | IC50 (Tubulin) [µM] | SMILES | other results
970 | 3.23 | COc1ccc(C(=O)N2c3ccccc3Sc3ccc(OC)cc32)cc1 | 
35000 | > 10 | COc1cc(C(=O)N2c3ccccc3[S+]([O-])c3ccc(Cl)cc32)cc(OC)c1OC (stereo unspecified) | 
230 | 1.2 | N#Cc1ccc2c(c1)Oc1ccccc1N2C(=O)c1ccccc1 | 
2600 | 2.46 | COc1cc(C(=O)N2c3ccccc3S(=O)(=O)c3ccccc32)cc(OC)c1OC | 
800 | 1.05 | COc1ccc(C(=O)N2c3ccccc3S(=O)(=O)c3ccc(Cl)cc32)cc1 | 
140 | 0.57 | COc1ccc(C(=O)N2c3ccccc3Oc3ccc(Cl)cc32)cc1 | IC50 (DLD-1): 540 nM; IC50 (BT-549): 330 nM; IC50 (cells): 90 nM; IC50 (SK-OV-3): 350 nM; IC50 (COLO 205): 430 nM; IC50 (NCI-H460): 680 nM; IC50 (SW480): 530 nM
> 30000 | > 10 | Clc1ccc2c(c1)Nc1ccccc1O2 | 
33 | 1.1 | COc1ccc(C(=O)N2c3ccccc3Oc3ccccc32)cc1 | IC50 (DLD-1): 250 nM; IC50 (BT-549): 120 nM; IC50 (cells): 60 nM; IC50 (SK-OV-3): 210 nM; IC50 (COLO 205): 240 nM; IC50 (NCI-H460): 270 nM; IC50 (SW480): 240 nM
490 | 0.7 | COc1ccc(C(=O)N2c3cc(Cl)ccc3Oc3ccc(Cl)cc32)cc1 | 
210 | 1.4 | COc1ccc(C(=O)N2c3ccccc3Sc3ccccc32)cc1O | 
1380 | 0.65 | COc1cccc(C(=O)N2c3ccccc3Oc3ccc(Cl)cc32)c1 | 
11000 | > 10 | COc1cc(C(=O)N2c3ccccc3Sc3ccc(Cl)cc32)cc(OC)c1OC | 
1210 | 0.88 | CN(C)c1ccc(C(=O)N2c3ccccc3Oc3ccc(Cl)cc32)cc1 | 
180 | 3 | COc1ccc(C(=O)N2c3ccccc3S(=O)(=O)c3ccccc32)cc1O | 
> 30000 |  | COc1ccc(C(=O)N2c3ccccc3Sc3ccccc32)cc1OCc1ccccc1 | 
> 75000 |  | O=C(c1ccc(C(F)(F)F)cc1)N1c2ccccc2Oc2ccc(Cl)cc21 | 
420 | 9.39 | COc1ccc(C(=O)N2c3ccccc3[S+]([O-])c3ccccc32)cc1 | 
1860 | 4.96 | COc1cc(C(=O)N2c3ccccc3Sc3ccccc32)cc(OC)c1OC | 
> 10000 | > 10 | N#Cc1ccc2c(c1)Oc1ccccc1N2 | 
 |  | CC(=O)O[C@H]1C(=O)[C@@]2(C)[C@H]([C@H](OC(=O)c3ccccc3)[C@]3(O)C[C@H](OC(=O)[C@H](O)[C@@H](NC(=O)c4ccccc4)c4ccccc4)C(C)=C1C3(C)C)[C@]1(OC(C)=O)CO[C@@H]1C[C@@H]2O [PACLITAXEL] | IC50 (DLD-1): 50 nM; IC50 (BT-549): 6 nM; IC50 (SK-OV-3): 6 nM; IC50 (COLO 205): 5 nM; IC50 (NCI-H460): 4 nM; IC50 (SW480): 11 nM
300 | 8.4 | COc1ccc(C(=O)N2c3ccccc3[S+]([O-])c3ccccc32)cc1O | 
4810 | > 10 | COc1ccc(CC(=O)N2c3ccccc3Oc3ccccc32)cc1 | 
> 80000 | 5.03 | O=C(c1ccc([N+](=O)[O-])cc1)N1c2ccccc2Oc2ccc(Cl)cc21 | 
1400 | 2.79 | COc1ccc(C(=O)N2c3ccccc3[S+]([O-])c3ccc(Cl)cc32)cc1 (stereo unspecified) | 
330 | 2.23 | COc1ccc(C(=O)N2c3ccccc3Sc3ccccc32)cc1 | 
8000 |  | COc1ccc(CC(=O)N2c3ccccc3Sc3ccc(Cl)cc32)cc1 | 
840 | 0.87 | COc1ccc(C(=O)N2c3ccccc3Sc3ccc(Cl)cc32)cc1 | 
> 20000 |  | COc1ccc(C(=O)CN2c3ccccc3Oc3ccc(Cl)cc32)cc1 | 

SMILES | IC50 (K562) [nM] | IC50 (Tubulin) [µM] | other results
c1ccc2c(c1)Nc1ccccc1S2 [PHENOTHIAZINE] | > 100000 |  | 
